Hits are enriched below; roughly 2.7% of the tested compounds scored in any of these assays.
RBBP9 inh: blocks human serine hydrolase RBBP9. 220,000 tested, 0.2% active. recombinant RBBP9, FP-Rh probe fluorescence polarization. inhibition, % at 7.94 µM;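 active means inhibition above the campaign mean of all tested compounds plus 3 SD, cut at about 14% in these data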
Target sequence (O75884 whole entry, looked up): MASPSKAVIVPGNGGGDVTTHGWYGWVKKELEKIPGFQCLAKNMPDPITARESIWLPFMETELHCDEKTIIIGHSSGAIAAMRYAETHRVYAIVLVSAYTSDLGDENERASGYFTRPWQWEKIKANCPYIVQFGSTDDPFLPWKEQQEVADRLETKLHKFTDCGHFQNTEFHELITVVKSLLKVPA
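system = RBBP9 protein | input = RBBP9 at 2.5 µM in dispensed solution, before mixing | measured by = fluorescence polarization (mP), excitation 525 nm, emission 598 nm | incubation = enzyme-compound preincubation 30 min, then probe labeling 45 min, 25 °C | buffer or medium = Tris-NaCl-Pluronic buffer, pH 8.0 | compound = single dose 7.94 µM | also added = FP-Rh probe, 375 nM dispensing solution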
TNF necrop inh: TNF-alpha cell death inhibition in Jurkat FADD-/- cells | Jurkat FADD-/- TNF necroptosis rescue, ATP luminescence, 24 h; 0 = TNF only, 100 = no-TNF cells | activation (protection from cell death), % at 10 µM | 220,000 tested, 0.068% active | AID 463075;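 active means activation, meaning protection from cell death, of at least 50% relative to plate controls; inactive means activation below 50%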;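 further: necroptosis triggered by 40 ng/mL TNF-alpha added together with compound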
Wee1 stabilizer: human Wee1 degradation inhibition, primary screen; P30291; HeLa Luc-Wee1K328M stability, luciferase luminescence; 100% = proteasome inhibitor MG132 effect; reporter increase, % at 5 µM; 220,000 tested, 1.2% active; AID 1321;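 active means activation above the mean of all tested compounds plus 3 SD, set per screening run, cut at about 8.8% in these data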;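 further: cells exposed to compound for 20 h before luminescence read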
zVAD death inh: blocks zVAD induced death of L929 cells. L929 zVAD necroptosis rescue, ATP luminescence, 24 h; with zVAD 60 µM. viability rescue, % at 10 µM. 220,000 tested, 0.38% active;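 active means activation, scaled between plate controls, above about 75%, limit read from the data; inactive means activation under that limit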
PfM18AAP inh: PfM18AAP enzyme inhibition; recombinant PfM18AAP, H-Glu-NHMec fluorogenic cleavage; inhibition, % at 7.35 µM; 290,000 tested, 1.2% active; AID 1822;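 active means inhibition above the campaign mean inhibition over all tested compounds plus 3 SD, cut at about 28% in these data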
p97 inhibitor: human p97 ATPase inhibition; P55072; recombinant p97 ATPase, Kinase-Glo ATP luminescence, 3 h; inhibition, % at 8 µM; 220,000 tested, 0.42% active; AID 1481; in the data active means inhibition above about 15%
RBBP9 inh conf: confirmation of human RBBP9 inhibitors; recombinant RBBP9, FP-Rh probe fluorescence polarization; 410 tested, 36% active; inhibition, % at 7.94 µM; shares compounds with RBBP9 inh;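 active means inhibition above the hit cutoff derived for the primary screen, cut at about 15% in these data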
A number is an active result; – = inactive; · = no result given.

SMILES	RBBP9 inh	TNF necrop inh	Wee1 stabilizer	zVAD death inh	PfM18AAP inh	p97 inhibitor	RBBP9 inh conf
COc1cc(NCCC(=O)c2cccs2)c(OC)cc1Cl	–	–	–	–	–	–	·
Cc1nn(-c2ccccc2)c2c1C(c1ccccc1)C(C#N)=C(N)O2 (centres undefined)	16.4	–	–	–	–	–	–
COc1ccc(NC(=O)NC(C)(C(F)(F)F)C(F)(F)F)cc1	–	–	–	–	–	–	·
Cc1cc(OCC(=O)N2CCC(C(N)=O)CC2)c2c(C)cc(=O)oc2c1	·	·	·	·	–	·	·
CCOc1ccc(N(CC(=O)NCCSCc2ccco2)S(=O)(=O)c2ccc(C)cc2)cc1	·	·	·	·	–	·	·
CCCCNC(=O)Nc1nnc(C(C)(C)C)s1	–	–	–	–	–	–	·
C/C(=N/OC(=O)c1ccc(C)cc1)c1cccs1	16	–	–	–	–	–	18
CCOc1cccc(CN2CCN(Cc3ccc(C)o3)C(CCO)C2)c1O (centres undefined)	15	–	9.3	–	–	–	–
Cc1ccccc1NC(=S)N(Cc1cccnc1)Cc1ccccc1Cl	–	–	–	–	–	–	·
O=C(c1ccccc1)N1CCN(c2ccc([N+](=O)[O-])cc2-n2cccc2)CC1	14.4	–	–	–	–	–	–
COc1ccc(C2C(C#N)=C(N)Oc3c2c(C)nn3-c2ccccc2)cc1Cn1nc(C)c([N+](=O)[O-])c1C (centres undefined)	18.2	–	–	–	–	–	–
O=C(Nc1nnc(C2=COCCO2)o1)c1ccc(Cc2ccccc2)cc1	17	–	–	–	–	–	–
Cc1cnc([N+](=O)[O-])n1CCOC(=O)NC(=O)c1ccccc1Cl	14	–	–	–	–	–	–
O=C(CC1Nc2cccc3cccc(c23)NC1=O)Nc1ccccc1 (centres undefined)	16.1	–	–	–	–	–	–
COc1ccccc1C(=O)OCC(=O)c1cccc([N+](=O)[O-])c1	–	–	–	·	–	–	·
COc1ccc(C2CC(=O)N3CN(c4ccccc4F)CSC3=C2C#N)cc1OC (centres undefined)	–	–	–	–	–	–	·
CC1(C)NC(=O)NC2(C)NC(=O)NC(C)(C)C12 (centres undefined)	20	–	–	–	–	–	–
CCCCNC(=O)c1c(C)cc(=O)oc1C	16	–	–	–	–	–	–
Oc1ccccc1OCc1nc2ccccc2s1	–	–	–	–	–	–	·
CSc1cccc(CN2CCN(CCC(C)C)C(CCO)C2)c1 (centres undefined)	–	–	–	–	–	–	·
COc1ccc(N/C=C2\CCc3ccccc3C2=O)cc1	18	–	–	–	37	–	–
O=C(c1ccc(Cl)c(NC2=NC3CS(=O)(=O)CC3S2)c1)N1CCN(c2ccc(F)cc2)CC1 (centres undefined)	·	·	·	·	–	·	·
CC(=O)Nc1cccc(-c2csc(NCc3ccccc3)n2)c1	15	–	–	–	–	–	–
CCOC(=O)c1c(-c2ccc(C)o2)csc1NC(=O)CSc1nnc(C)s1	–	–	–	–	–	–	·
O=C(COC(=O)/C=C/c1ccc(Cl)cc1)NCCc1ccccc1	17	–	–	–	–	–	–
SMILES	RBBP9 inh	TNF necrop inh	Wee1 stabilizer	zVAD death inh	PfM18AAP inh	p97 inhibitor	RBBP9 inh conf
Cc1cc2ccccc2nc1SCC(=O)N1c2ccccc2CC1C (centres undefined)	14	–	–	–	–	–	–
CCN=C1S/C(=C\c2cc(OCC)c(O)cc2Br)C(=O)N1CC	24.1	–	–	–	–	–	–
CC(=O)Nc1ccc(-c2csc(NCc3ccccc3)n2)cc1	–	–	–	–	–	–	·
Cc1c(O)cc2n(c1=O)-c1ccccc1C2(C)C	–	–	–	–	–	–	·
CC1CCCCC1NC(=O)c1ccc(S(=O)(=O)NCc2ccco2)cc1 (centres undefined)	17.8	–	–	–	–	–	–
COc1ccc(S(=O)(=O)NCc2cc(-c3ccccc3Cl)no2)cc1	–	–	–	–	–	–	·
COc1cc(/C=C/C(=O)c2cccc([N+](=O)[O-])c2)cc(OC)c1OC	–	–	–	–	–	–	·
CN(CC(=O)NCCc1ccccc1)S(=O)(=O)c1ccc(Br)cc1	14.7	–	–	–	–	–	–
Nc1ccccc1N1CCN(C(=O)c2ccccc2)CC1	15.0	–	–	–	–	–	–

Screens: PubChem, several laboratories
